Assay outcomes as filed in PubChem BioAssay.
A selection: hits, their analogues and other compounds. The true share with any hit is near 2.9%.
Tn7 DDE FP: inhibitors of Tn7 peptide binding to fibrin DD(E), primary screen, biochemical, fluorescence polarization, human fibrin, Tn7 probe. 370,000 tested, 0.13% active. AID 720508, 2013. inhibition, % at 8.3 µM. FP displacement of FITC-Tn7 peptide from fibrin DD(E); 0% = median of compound wells per plate. Fibrinogen beta chain (Homo sapiens), P02675;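 active means inhibition above the mean of compounds falling within the control limits plus 3 SD of them, cut at about 14% in these data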;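 further: 0% = plate median of compound wells and 100% = 10 µM Aha-Tn7 peptide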
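Test system – human fibrin DD(E) · Times – 10 min preincubation, 3 h with tracer, room temperature · Detection – fluorescence polarization of the labelled Tn7 tracer · Measure – percent inhibition normalized to high-control wells · Benchmarks – high control wells with 10 µM unlabelled Aha-Tn7 peptide (full inhibition) · Repeats – singlicate testing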
KLK7 zymogen act: proKLK7 zymogen activators, primary screen, biochemical, fluorescence intensity | purified proKLK7, EDANS-DABCYL substrate fluorescence; 100% is mature enzyme control, 0% vehicle | activation, % at 7 µM | 370,000 tested, 0.9% active;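 active means activation above the mean of all tested compounds plus 3 SD, computed per campaign excluding outliers beyond control limits, cut at about 13% in these data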
CRFBP-R2 block: antagonists of CRF-BP/CRF-R2 complex, primary screen, cell-based, HEK293, calcium dye fluorescence, uHTS | inhibition, % at 11.8 µM | 350,000 tested, 0.59% active | CRF-induced calcium fluorescence;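 active means inhibition of the ligand-induced calcium signal above about 50% at the single tested concentration, limit read from the data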
Tn6 DDE FP: inhibitors of Tn6 peptide binding to fibrin DD(E), primary screen, biochemical, fluorescence polarization, human fibrin, Tn6 probe; Fibrinogen beta chain (Homo sapiens), P02675; Fibrin DD(E) TRITC-Tn6 fluorescence polarization displacement; inhibition, % at 8.3 µM; 370,000 tested, 0.21% active; AID 720509, 2013;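 active means inhibition above a per-campaign cutoff: mean of compounds within control limits plus 3 SD, cut at about 15% in these data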;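 further: 0% = median of all compound wells on the plate and 100% = blocking peptide control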
CRFBP-R2 agonist: agonists of CRF-BP/CRF-R2 complex, primary screen, cell-based, HEK293, calcium dye fluorescence, uHTS. CRF-binding protein / CRF receptor 2 complex (human). calcium dye fluorescence (FLIPR); percent of saturating CRF peptide response. activation, % at 13.2 µM. 350,000 tested, 0.46% active. AID 588473, 2011;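 active means activation of at least 50%, plus an integration ratio under a set limit after plate pattern correction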;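 further: plate controls were neutral control wells without compound for no effect and CRF at EC100 for full effect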
CendR NRP1 mod: modulators of CendR peptide binding to NRP-1, primary screen, biochemical, fluorescence polarization, uHTS; FAM-RPARPAR peptide binding to NRP-1; Neuropilin-1 (Homo sapiens), O14786; inhibition, % at 25 µM; 360,000 tested, 0.85% active;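 active means inhibition or corrected inhibition above about 18%, plus a signal ratio from 0.5 to 1.5, limit read from the data, passing the limit was not always enough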
Target sequence (O14786 whole entry, looked up): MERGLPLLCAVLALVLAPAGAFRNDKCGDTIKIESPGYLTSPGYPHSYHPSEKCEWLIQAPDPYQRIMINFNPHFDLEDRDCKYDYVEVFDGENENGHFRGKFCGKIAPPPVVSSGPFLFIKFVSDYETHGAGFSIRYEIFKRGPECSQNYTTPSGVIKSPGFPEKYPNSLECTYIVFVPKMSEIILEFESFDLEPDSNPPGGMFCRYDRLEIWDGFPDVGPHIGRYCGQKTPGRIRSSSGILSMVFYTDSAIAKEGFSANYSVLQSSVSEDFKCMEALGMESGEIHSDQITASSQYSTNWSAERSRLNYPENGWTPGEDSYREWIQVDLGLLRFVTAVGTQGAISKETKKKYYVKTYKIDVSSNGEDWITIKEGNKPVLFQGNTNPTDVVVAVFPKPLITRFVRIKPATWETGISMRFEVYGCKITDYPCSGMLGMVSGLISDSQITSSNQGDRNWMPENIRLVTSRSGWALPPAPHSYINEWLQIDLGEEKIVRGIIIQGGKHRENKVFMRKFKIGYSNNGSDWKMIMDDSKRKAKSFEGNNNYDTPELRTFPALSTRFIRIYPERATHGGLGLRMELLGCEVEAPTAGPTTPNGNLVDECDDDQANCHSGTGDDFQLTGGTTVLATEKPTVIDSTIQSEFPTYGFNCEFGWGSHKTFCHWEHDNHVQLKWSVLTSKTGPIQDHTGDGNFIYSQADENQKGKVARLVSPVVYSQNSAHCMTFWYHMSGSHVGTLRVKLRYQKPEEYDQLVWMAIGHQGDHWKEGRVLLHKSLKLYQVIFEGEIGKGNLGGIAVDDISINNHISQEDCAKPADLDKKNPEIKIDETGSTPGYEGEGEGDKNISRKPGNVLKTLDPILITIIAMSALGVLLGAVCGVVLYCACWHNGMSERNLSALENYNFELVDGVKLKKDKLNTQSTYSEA
Active calls of the source: *; · = no result shown; ! = not confirmed by another sample.

SMILES	Tn7 DDE FP	KLK7 zymogen act	CRFBP-R2 block	Tn6 DDE FP	CRFBP-R2 agonist	CendR NRP1 mod
CN(Cc1c(O)ccc2c1oc(=O)c1ccccc12)C1CCCCC1	-7.3	-2.5	-11.0	-9.9	0.2	-24.1
CC(=O)Nc1ccc(S(=O)(=O)N2CCC(NC(C)=O)(c3cccc(F)c3)CC2)cc1	0.3	0.0	51.2*	1.5	-6.7	-0.1
Cc1cccc(C(=O)NC(=S)NCc2ccccc2)c1	1.1	-0.1	-2.4	3.1	1.9	-0.7
COc1cccc2ccc(CC(O)(c3ccccc3)c3ccccc3)nc12	2.5	-0.2	58.4*	-5.6	4.4	2.8
CCN(C(=O)C(C)OC(=O)C1C(C(=O)OC)=C(C)NC(C)=C1C(=O)OC)c1ccccc1 (stereo not drawn)	5.5	-0.6	-13.8	-0.1	0.6	3.4
CC(C)NC(=O)N(C)C[C@H]1Oc2ccc(NC(=O)Nc3ccccc3)cc2C(=O)N([C@H](C)CO)C[C@@H]1C	0.8	0.6	-5.4	0.1	0.1	34.5*
CN1C(=O)c2cccc3c(N(C)C)ccc(c23)C1=O	-0.9	1.2	-44.2	5.6	55.0*	-66.5
COc1ccc(NC(=O)CCCn2cc([N+](=O)[O-])cn2)cc1	1.9	-0.3	-7.3	-1.6	-3.9	2.6
O=C(N/N=C/c1cccc2ccccc12)c1cc(C2CC2)[nH]n1	0.9	-0.8	-17.8	4.9	-1.2	22.1*
CCOC(=O)CC[C@@H]1CC[C@]2(CCCN(Cc3nccs3)C2)O1	5.7	-0.6	·	-5.6	·	·
CCOc1ccc(CCN2C(=S)N([C@@H](Cc3ccc(O)cc3)CN3CCCC3CN3C(=S)NC[C@@H]3Cc3ccc(O)cc3)C[C@@H]2CC(C)C)cc1 (stereo partly drawn)	1.9	-0.1	1.4	-7.6	-0.8	9.9
COc1ccc(C(=O)C2CCCN(C(=O)c3cccc(N(C)C)c3)C2)cc1OC (stereo not drawn)	-4.0	-0.7	2.1	1.4	-1.7	24.7*
Cc1ccc(-n2c(O)c(/C=N/Nc3ccc(S(=O)(=O)N4CCOCC4)cc3[N+](=O)[O-])c3ccccc3c2=O)c(C)c1	0.6	4.3	25.6	-5.5	18.5	46.2*
Cc1cc(C)nc(/N=C(\NC(=O)C(C)(C)C)Nc2ccccc2)n1	0.3	-0.6	-6.7	-7.1	1.0	10.7
O=C(Nc1nc2ncccn2c1-c1ccc(F)cc1)c1ccc(F)cc1	-4.0	4.4	·	5.5	·	·
Cc1[nH]nc(N=CC2=C(O)CC(C)(C)CC2=O)c1-c1ccccc1	-2.8	-0.2	-0.2	8.0	-3.6	18.8*!
CC1(C)CC(NCCC(c2ccccc2)c2ccco2)CCO1 (stereo not drawn)	4.3	1.2	96.7*	8.5	-0.1	2.6
Cc1ccc(-n2c(SCc3cccc(F)c3)nc3ccccc3c2=O)cc1	3.1	0.2	·	3.4	·	·
CC1OC2CC(=O)OC2C2=C1C(=O)c1c(O)cccc1C2=O (stereo not drawn)	7.3	1.8	·	-4.8	·	38.0*
COc1ccc(C2Nc3ccccc3C(=O)N2Cc2ccccc2)cc1OC (stereo not drawn)	6.2	-1.0	-12.4	1.3	-0.2	-5.0
COc1ccc(-c2csc(NC(=O)CSc3nc(SC)ns3)n2)cc1	2.2	-0.2	85.3*	-5.3	1.0	6.1
COC(=O)C1=C(C)NC(C)=C(C(=O)OC)C1C(=O)OC(C)C(=O)c1ccccc1 (stereo not drawn)	11.6	0.6	3.4	-1.9	-0.1	24.9*!
CC(C)(C)NC(=O)NC(=O)COC(=O)c1ccc(OC(F)F)cc1	4.2	0.1	-27.6	5.5	1.7	6.9
Cn1c2ccccc2c2ncn(Cc3ccc(F)cc3)c(=O)c21	4.1	0.5	-9.6	2.4	-0.9	-2.4
CCC(C(=O)Nc1ccccc1N1CCCC1)c1ccccc1F (stereo not drawn)	-1.7	0.5	·	-0.2	·	·
SMILES	Tn7 DDE FP	KLK7 zymogen act	CRFBP-R2 block	Tn6 DDE FP	CRFBP-R2 agonist	CendR NRP1 mod
O=c1c2cc3cccnc3nc2ncn1Cc1cccs1	0.3	3.5	·	-1.9	·	·
COc1ccc(-n2c(SCC(=O)NC3CCCCCC3)nnc2-c2ccncc2)cc1	1.7	0.3	·	3.8	·	·
CC(C)CC1C(C#N)=C(N)SC(N)=C1C#N	8.6	-0.1	-56.4	8.4	50.2*	136.8
CNC(C#Cc1ccccc1)c1ccccc1C(F)(F)F (stereo not drawn)	0.5	·	·	2.7	·	·
Nc1nnc(SCCOc2ccccc2)s1	1.2	0.2	21.0	-2.9	-1.3	1.9
Cc1ccc2oc(=O)c(/C=C(\O)c3ccco3)nc2c1	1.5	0.0	-54.4	-4.1	147.2*	-8.9
CCNCc1nc2cc(OC)c(OC)cc2c(=O)[nH]1	-2.4	-0.7	3.5	-9.4	1.6	28.0*
CN1CCS/C1=C\C=C1/SC(=S)N(CC(=O)O)C1=O	-109.5	-0.2	-75.6	-8.8	107.1*	134.8
COC(=O)[C@]1(C#N)CC(=O)N(Cc2ccc(Cl)cc2)[C@@H]1c1ccc(OC)cc1	-4.8	-0.3	·	-0.8	·	·
COC(=O)C1=CN(Cc2ccc(OC)cc2)C=C(C(=O)OC)C1c1ccsc1	-0.4	-35.1	40.6	0.6	5.4	13.4
COc1ccc(-n2cccc2/C=C2\C(=N)N3N=C(c4ccco4)SC3=NC2=O)cc1	2.4	-0.3	52.3*	-0.9	-1.2	-69.0
CCC1(c2ccc(F)cc2)NC(=O)N(CC(=O)c2cc(C)n(C3CC3)c2C)C1=O (stereo not drawn)	1.1	0.1	-46.4	-1.3	65.9*	-6.6
O=C1c2cccc(O)c2C(=O)c2c(O)cc(CO)cc21	·	·	-8.0	·	9.6	·
COc1ccc(C(=O)Nc2ccc3nc4n(c(=O)c3c2)CCCCC4)cc1OC	-8.7	-0.5	61.9*	2.4	-0.1	-2.7
O=C(Cn1cnc2cc([N+](=O)[O-])ccc2c1=O)NCCc1ccc(Cl)cc1	-3.8	-0.9	9.6	7.3	-1.7	20.2*
CC(=O)N1N=C(c2c(-c3ccccc3)c3cc(Br)ccc3[nH]c2=O)CC1c1ccco1 (stereo not drawn)	-0.4	-0.4	-31.5	1.3	7.7	23.6*
Cc1cc(C)n2nc(/C(C#N)=C/c3ccccc3)c(C#N)c2n1	-5.6	-8.0	98.8*	-6.3	1.8	-3.0
Cc1ccc(C(=O)NC(=S)NNC(=O)COc2ccccc2C)cc1	-0.3	0.0	-50.4	3.9	114.0*	16.9
Cc1cc2c(c(=O)o1)[C@@]1(C(=O)N(C)c3c(Br)cccc31)C1=C(CCCC1=O)O2	1.2	-0.1	·	3.6	·	·
CC(NCc1ccco1)C(=O)N1CCN(c2ccc(F)cc2)CC1 (stereo not drawn)	-0.4	0.1	·	4.0	·	·
